An excerpt weighted towards active compounds, which were near 6.5% of everything screened.
PostGolgi ctrl = yeast control strain growth, post-Golgi counter-screen; efflux-deficient yeast background strain, growth absorbance A615, 16 h; inhibition, % at 10 µM; 5% of 98,000 active
Ecoli WT expand = growth inhibitors of E. coli BW25113 wild type; 0.15% of 98,000 active; OD600 absorbance; growth inhibition, % at 100 µM;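 active means growth inhibition above about 50% at one test dose, limit read from the data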;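 further: growth measured after 20 h incubation at 37 °C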
PostGolgi yeast = growth inhibition of a yeast mutant, post-Golgi transport screen; post-Golgi transport phenotypic cell assay; inhibition, % at 10 µM; 0.9% of 98,000 active;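 further: yeast cells grown in 1536-well plates; yeast grown about 18 h at 30C before absorbance read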
PTK2B oligo ant = Pyk2 (human) oligomerization antagonism; Q14289; Q293 cells, Pyk2 FERM NanoBiT luminescence; hits give low values; z-score (the deposit names both 25 µM and 10 µM); 0.83% of 99,000 active;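 active means Z-score of -3 or lower, scaled per plate to the spread of control and sample wells; inactive means z-score above -3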;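 further: negative z-score means lost luminescence so less FERM oligomerization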
Target sequence (Q14289 whole entry, looked up): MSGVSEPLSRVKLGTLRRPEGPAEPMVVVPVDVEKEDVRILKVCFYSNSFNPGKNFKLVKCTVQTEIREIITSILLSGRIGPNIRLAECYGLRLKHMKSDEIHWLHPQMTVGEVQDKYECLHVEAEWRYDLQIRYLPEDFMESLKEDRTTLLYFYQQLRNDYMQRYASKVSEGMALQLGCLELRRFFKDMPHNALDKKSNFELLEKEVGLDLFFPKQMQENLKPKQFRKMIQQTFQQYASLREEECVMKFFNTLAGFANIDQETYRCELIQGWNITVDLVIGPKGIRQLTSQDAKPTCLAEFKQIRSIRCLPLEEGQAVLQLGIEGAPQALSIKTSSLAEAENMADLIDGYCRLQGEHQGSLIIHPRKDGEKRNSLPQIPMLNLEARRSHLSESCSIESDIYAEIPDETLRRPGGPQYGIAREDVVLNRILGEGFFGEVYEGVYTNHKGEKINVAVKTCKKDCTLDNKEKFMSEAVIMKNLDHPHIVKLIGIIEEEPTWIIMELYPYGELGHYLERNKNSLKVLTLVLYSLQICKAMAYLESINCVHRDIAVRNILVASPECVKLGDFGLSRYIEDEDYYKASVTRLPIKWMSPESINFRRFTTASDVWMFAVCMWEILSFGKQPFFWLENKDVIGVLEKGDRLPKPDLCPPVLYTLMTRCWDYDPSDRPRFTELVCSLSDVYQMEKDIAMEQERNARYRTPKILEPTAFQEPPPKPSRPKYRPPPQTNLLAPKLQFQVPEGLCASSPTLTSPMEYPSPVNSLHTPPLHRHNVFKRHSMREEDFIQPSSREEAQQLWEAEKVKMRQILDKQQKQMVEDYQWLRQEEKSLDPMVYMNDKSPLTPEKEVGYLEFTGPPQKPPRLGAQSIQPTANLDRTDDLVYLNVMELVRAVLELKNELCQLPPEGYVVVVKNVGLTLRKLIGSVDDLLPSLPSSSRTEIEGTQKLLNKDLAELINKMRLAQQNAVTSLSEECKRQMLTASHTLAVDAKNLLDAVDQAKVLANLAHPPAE
Calb biofilm kill = kills Candida albicans biofilms. C. albicans biofilm + clotrimazole, Alamar Blue. inhibition, % at 6 µM. 0.14% of 85,000 active. AID 834;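 active means inhibition above 20%; inactive means inhibition below 20%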;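 further: preformed 24 hr biofilms exposed to compound for 48 hr; 0% = biofilm without compound and 100% = blank killed by clotrimazole plus chlorhexidine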
tolC growth inh = growth inhibitors of E. coli BW25113 tolC mutant; growth inhibition, % at 10 µM (by protocol); 2.2% of 65,000 active; OD615; AID 573;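 active means growth inhibition at or above a cutoff equal to the mean over every tested compound plus 3 SD, cut at about 60% in these data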;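 further: growth measured after 20 h incubation at 37 °C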
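Test system: E. coli BW25113 ΔtolC::kan bacteria; incubation: 37 °C, 20 h exposure; medium: LB broth supplemented with 50 µg/mL kanamycin; read-out basis: percent growth inhibition; signal: A615 absorbance measurement; compound: 10 µM final, single dose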
Active calls of the source: *; · = no result given. Unless noted, no stated cut-off is given here; in the data, active means inhibition above about 30%; inactive means the rest.

SMILES	PostGolgi ctrl	Ecoli WT expand	PostGolgi yeast	PTK2B oligo ant	Calb biofilm kill	tolC growth inh
CCOC(=O)Cc1c(C)nc2c(-c3cccc(Br)c3)c[nH]n2c1=O	23	12	11	0.84	8	100*
COC(=O)c1ccc(C2C(C(C)=O)=C(C)Nc3ncnn32)cc1 (stereo not drawn)	-3	9	-1	·	8	-9
CCN(CC)S(=O)(=O)c1cccc(C(=O)OCc2cc(=O)n3nc(C)sc3n2)c1	3	-4	7	0.9	9	2
CCCS(=O)(=O)N1CCCC(C(=O)NCCN(CC)CC)C1 (stereo not drawn)	33*	-1	5	0.04	6	-32
CCOC(=O)c1[nH]c(C)c(C(=O)NCc2cccnc2)c1C	0	2	1	·	8	-21
O=C(NCCc1ccc(Cl)cc1)C1CCCN(S(=O)(=O)c2cnc[nH]2)C1 (stereo not drawn)	3	2	-7	·	25*	-8
CC(C)CCOc1ccc(Cl)cc1CN1CCOCC1	37*	6	32*	-0.5	2	7
CCC(=O)N(Cc1ccco1)c1nc(-c2ccc(OC)cc2)cs1	·	·	·	0.76	11	·
CC1CN=C2C(C(=O)Nc3ccccc3)=C(O)CC(c3ccccc3)N21 (stereo not drawn)	·	·	·	-0.58	·	·
CCCCCOC(=O)c1ccc(NC(=O)c2ccco2)cc1	9	-2	-10	-0.09	4	99*
Cc1ccc2nc3sc(C(=O)N4CCCc5ccccc54)c(N)c3cc2c1	50*	-7	7	-0.38	·	·
Cc1ccc(/C=N/NC(=O)c2csc3c2CCCC3)cc1	32*	-14	-8	-0.12	·	·
Cc1noc(C)c1S(=O)(=O)N(CCc1ccccc1)Cc1ccccc1	18	-1	4	1	5	63*
CCc1ccc(C(=O)/C=C/c2ccc([N+](=O)[O-])o2)cc1	10	11	63*	-0.94	4	·
CCN(CC)S(=O)(=O)c1ccc(N=Nc2c(C)[nH]n(C(N)=S)c2=O)cc1	·	·	·	-1.1	9	·
Cc1ccc(C(=O)COC(=O)CNS(=O)(=O)c2ccccc2)cc1[N+](=O)[O-]	-6	9	20	0.54	·	·
c1ccc(-c2ccc(-n3ccnc3)cc2)cc1	20	17	8	-0.5	0	12
CSc1ccc(S(=O)(=O)Nc2ccc3c4c(cccc24)CC3)cc1	66*	-15	23	-0.2	·	·
CCN1CCN(C(c2cc3cccc(C)c3[nH]c2=O)c2nnnn2Cc2ccccc2)CC1 (stereo not drawn)	-4	10	4	0.99	8	-5
CCOC(=O)C1=C(C)N=C2SC(C)C(=O)N2C1c1ccc(OC(C)=O)c(OC)c1 (stereo not drawn)	47*	-8	0	-0.9	·	6
COc1cccc(-c2csc(N3CCN(C(=O)C4CCCCC4)CC3)n2)c1	38*	-28	-3	1.6	8	69*
Clc1cccc(Cl)c1Cn1c(-c2cccnc2Cl)nc2ccccc21	50*	4	10	-2.2	·	·
Cc1ccccc1N1CCN(S(=O)(=O)c2ccccc2)CC1	·	·	·	-3.1*	6	·
CCOC(=O)c1c(C)c(C(=O)Nc2cc(OC)ccc2OC)c(C)n1CC	28	5	16	-0.13	0	68*
COc1ccc(-n2ccnc2SCC(=O)Nc2ccccc2)cc1	37*	0	6	-0.43	3	19
SMILES	PostGolgi ctrl	Ecoli WT expand	PostGolgi yeast	PTK2B oligo ant	Calb biofilm kill	tolC growth inh
CCN(CC(=O)Nc1ccc2c(c1)OCO2)Cc1nc2ccccc2c(=O)[nH]1	31*	3	-8	0.69	0	4
Cc1ccc2c(c1)N(CC(=O)NC1CCCc3ccccc31)C(=O)CO2 (stereo not drawn)	34*	-12	-2	-0.76	8	-16
CCOc1cc(/C=N/NC(=O)CSc2nncn2C)ccc1OCc1cccc(C)c1	·	·	·	2.2	·	·
Cc1cc(C)cc(-n2nnc(C(=O)NCc3ccc4c(c3)OCO4)c2N)c1	31*	-8	-3	-1.7	4	44
O=C(CSc1nnnn1-c1ccc(F)cc1)NC1CCCCC1	0	10	0	0.3	4	3
CCCN1C2=NCCCN2c2ccccc21	38*	-2	6	1.6	7	·
S=C(c1ccc(Br)cc1)N1CCN(Cc2ccccc2)CC1	33*	-14	-3	0.19	·	·
CCOC(=O)c1ccccc1NC(=O)C(C)Oc1ccccc1 (stereo not drawn)	8	13	12	-0.16	5	69*
O=C(O)CSc1ccc2ccccc2n1	7	-4	5	-0.2	3	-36
CCOc1cc(/C=N/N=C(\N)c2nonc2N)cc(Br)c1OCc1cccc2ccccc12	-2	-10	17	2.5	6	·
Cc1cccc(-[n+]2c(C)cc(C)c3c(=O)[nH]c(=O)[nH]c32)c1	·	·	·	0.02	·	·
CC1CN(C2CCN(S(=O)(=O)c3ccccc3)CC2)CC(C)O1 (stereo not drawn)	·	·	·	0.17	4	2
FC(F)(F)c1nnc(-c2ccccc2)nc1Oc1ccc(Cl)cc1Cl	34*	4	8	0.42	·	·
C=CCn1c(N)c(C(=O)OCCC)c2nc3ccccc3nc21	14	11	-4	-1.3	-2	38
CCCCC(c1nnnn1CC1CCCO1)N1CCN(c2nc3ccccc3s2)CC1 (stereo not drawn)	8	-17	-10	-2.2	2	20
Cn1nnnc1SCC(=O)Nc1c(Cl)cccc1Cl	1	4	-8	0.23	6	-5
O=C(c1cnccn1)N(c1ccccc1)C1(C(=O)NC2CCCCC2)CCCCC1	33*	3	0	-0.86	-1	6
CCOc1ccccc1CNC(=O)CCN1C(=O)COc2ccccc21	44*	6	3	0.6	8	-1
Cc1cc2c3c(c1C)C1(C(=O)N3C(C)(C)CC2C)C(C#N)=C(N)OC2=C1C(=O)CC(C)(C)C2 (stereo not drawn)	2	2	-4	-0.67	3	·
Cc1ccc(NC2=C/C(=N\S(=O)(=O)c3cccs3)c3ccccc3C2=O)c(C)c1	·	·	·	-3.7*	2	·
CC1CCN(CCOc2cc(Cl)ccc2Cl)CC1	23	9	49*	-0.8	6	·
Cn1c(=O)[nH]c(=O)c2c1nc(CN1CCN(c3cccc(Cl)c3)CC1)n2CCc1ccccc1	14	-13	-2	0.41	1	8
CC(C)CCNC(=O)C12CN(Cc3ccccc3)CC1C(c1ccc([N+](=O)[O-])cc1)=NO2 (stereo not drawn)	17	-7	-1	·	·	·
C=CCNC(=S)N1CCN(c2ncc3c(=O)c(C(=O)O)cn(CC)c3n2)CC1	6	100*	7	-0.45	·	·
Cn1c(N2CCOCC2)nc2c1c(=O)n(Cc1ccc(Cl)cc1)c(=O)n2C	·	·	·	0.21	5	4
CCC(C)C(NC(=O)[C@@H](NC(=O)c1ccccc1F)C(C)C)C(=O)OC (stereo partly drawn)	12	3	-13	1.6	·	·
CCn1c(SCC(=O)OC)nnc1C1CCCCC1	18	-4	6	-0.88	5	·
